Experimental findings from ChEMBL document CHEMBL1156191, “Characterization of the pharmacophore properties of novel selective estrogen receptor downregulators (SERDs)” (J Med Chem, 2010) are described below.

Calls of active or inactive are those of the source. The rule behind the calls is not given here.

The species entered for one experiment is Homo sapiens. The experiment is described as follows: Ratio of relative binding affinity for human ERbeta to relative binding affinity for human ERalpha.
In experiment [1] the target is T1, Estrogen receptor (Homo sapiens) (UniProt P03372).
T1 sequence (whole entry): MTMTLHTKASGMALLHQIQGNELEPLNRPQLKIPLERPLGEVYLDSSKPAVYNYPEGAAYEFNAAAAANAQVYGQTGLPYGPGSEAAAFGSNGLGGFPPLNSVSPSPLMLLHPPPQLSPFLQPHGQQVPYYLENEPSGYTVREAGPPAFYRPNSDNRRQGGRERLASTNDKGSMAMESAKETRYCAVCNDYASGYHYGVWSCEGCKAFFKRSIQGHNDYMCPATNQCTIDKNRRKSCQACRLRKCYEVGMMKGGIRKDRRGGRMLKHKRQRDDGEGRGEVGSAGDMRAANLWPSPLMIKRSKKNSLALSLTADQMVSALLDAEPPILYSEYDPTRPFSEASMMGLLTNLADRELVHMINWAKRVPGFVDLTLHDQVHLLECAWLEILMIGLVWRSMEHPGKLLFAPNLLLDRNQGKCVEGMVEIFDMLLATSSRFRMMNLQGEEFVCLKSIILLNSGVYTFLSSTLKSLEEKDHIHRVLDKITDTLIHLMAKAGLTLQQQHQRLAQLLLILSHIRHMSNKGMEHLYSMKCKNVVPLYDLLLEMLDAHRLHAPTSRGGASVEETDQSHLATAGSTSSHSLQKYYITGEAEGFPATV
Put plainly: Displacement of [3H]estradiol from full-length human estrogen receptor alpha assessed as relative binding affinity by radiometric assay relative to estradiol. For orientation: In a radioligand displacement assay an active substance lowers the binding of a labelled ligand.

Experiment [2] addresses Estrogen receptor beta (Homo sapiens) (UniProt Q92731). Put plainly: Displacement of [3H]estradiol from full-length human estrogen receptor beta assessed as relative binding affinity by radiometric assay relative to estradiol.
The subject of experiment [3] is MCF7. The experiment is described as follows: Down regulation of ERalpha expression in human MCF7 cell insoluble fraction at 1 uM after 16 hrs by Western blotting. The experiment is classed as functional, cell-based. The gist of the method: (§1)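 MCF-7 cells steroid-depleted five days in phenol red-free medium with 5% charcoal-dextran-treated calf serum, grown to ~80% confluency, then given 1 μM compound or 0.1% EtOH vehicle for 16 h. Cytoplasmic, nuclear, matrix and insoluble fractions or whole-cell lysate prepared. Western blot with anti-ERα (F10) and infrared detection; Sp1 serves as loading reference.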
(In general: Immunoblotting shows a protein as a band on a membrane.)

Experiment [4] concerns MCF7. Put plainly: Down regulation of ERalpha expression in human MCF7 cell nuclear fraction at 1 uM treated 16 hrs before estradiol challenge measured after 4 hrs by Western blotting in presence of 1 nM estradiol. The experiment is classed as functional, cell-based. In short, it runs like this: (§2)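 Steroid-depleted MCF-7 cells (5 d, 5% charcoal-dextran calf serum, phenol red-free medium) exposed 16 h to 1 μM compound, then 1 nM estradiol added for 4 h before fractionation into cytoplasmic, nuclear, matrix, insoluble or whole-cell extracts. ERα detected by Western blot with F10 antibody; Sp1 used as loading reference.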

Experiment [5] concerns the target T1, Estrogen receptor (Homo sapiens). Put plainly: Effect on ERalpha-mediated transcriptional activity in human MCF7 cells assessed as reduction of estradiol-induced activation of carbonic anhydrase 12 mRNA expression at 1 uM treated 16 hrs before estradiol challenge measured after 4 hrs by RT-PCR analysis. It is filed as cell-based. In short, it runs like this: (§3)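 MCF-7 cells steroid-depleted seven days in phenol red-free medium with 5% charcoal-dextran calf serum, grown to ~80% confluency, then given 1 μM compound 16 h followed by 0.1% ethanol vehicle or 1 nM estradiol for 4 h. Total RNA reverse transcribed and target mRNA quantified by real-time PCR. Repeated-measures one-way ANOVA with Tukey test.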

Experiment [6] deals with MCF7. The experiment is described as follows: Down regulation of ERalpha expression in human MCF7 cell insoluble fraction at 1 uM treated 16 hrs before estradiol challenge measured after 4 hrs by Western blotting in presence of 1 nM estradiol. It is filed as functional, cell-based. The gist of the method: as §2
Experiment [7] concerns MCF7. Put plainly: Down regulation of ERalpha expression in human MCF7 cell cytoplasmic fraction at 1 uM treated 16 hrs before estradiol challenge measured after 4 hrs by Western blotting in presence of 1 nM estradiol. The experiment is classed as functional, cell-based. The gist of the method: as §2
Experiment [8] concerns MCF7. The experiment is described as follows: Down regulation of ERalpha expression in human MCF7 cell nuclear fraction at 1 uM after 16 hrs by Western blotting. The experiment is classed as functional, cell-based. The gist of the method:
as §1

For experiment [9], the system named is MCF7. The experiment is described as follows: Down regulation of ERalpha expression in human MCF7 cell matrix fraction at 1 uM treated 16 hrs before estradiol challenge measured after 4 hrs by Western blotting in presence of 1 nM estradiol. It is filed as functional, cell-based. The gist of the method:
as §2

Experiment [10] has as its target T1, Estrogen receptor (Homo sapiens). The experiment is described as follows: Effect on ERalpha-mediated transcriptional activity in human MCF7 cells assessed as reduction of estradiol-induced activation of pS2 mRNA expression at 1 uM treated 16 hrs before estradiol challenge measured after 4 hrs by RT-PCR analysis. The experiment is classed as cell-based. In short, it runs like this:
as §3

Experiment [11] shares this target. Put plainly: Effect on ERalpha-mediated transcriptional activity in human MCF7 cells assessed as reduction of estradiol-induced activation of progesterone receptor mRNA expression at 1 uM treated 16 hrs before estradiol challenge measured after 4 hrs by RT-PCR analysis. The experiment is classed as cell-based. In short, it runs like this:
as §3

Experiment [12] deals with MCF7. The experiment is described as follows: Down regulation of ERalpha expression in human MCF7 cell matrix fraction at 1 uM after 16 hrs by Western blotting. The experiment is classed as functional, cell-based. In short, it runs like this:
as §1

In experiment [13] the test system is MCF7. The experiment is described as follows: Down regulation of ERalpha expression in human MCF7 cell cytoplasmic fraction at 1 uM after 16 hrs by Western blotting. The experiment is classed as functional, cell-based. The gist of the method:
as §1

For experiment [14], the system named is MCF7. Put plainly: Down regulation of ERalpha expression in human MCF7 cell whole cell extract at 1 uM treated 16 hrs before estradiol challenge measured after 4 hrs by Western blotting in presence of 1 nM estradiol. It is filed as functional, cell-based. The gist of the method:
as §2

Experiment [15] has as its system MCF7. The experiment is described as follows: Down regulation of ERalpha expression in human MCF7 cell whole cell extract at 1 uM after 16 hrs by Western blotting. It is filed as functional, cell-based. The gist of the method:
as §1

Sequence of Estrogen receptor beta (Homo sapiens) (Q92731 whole entry): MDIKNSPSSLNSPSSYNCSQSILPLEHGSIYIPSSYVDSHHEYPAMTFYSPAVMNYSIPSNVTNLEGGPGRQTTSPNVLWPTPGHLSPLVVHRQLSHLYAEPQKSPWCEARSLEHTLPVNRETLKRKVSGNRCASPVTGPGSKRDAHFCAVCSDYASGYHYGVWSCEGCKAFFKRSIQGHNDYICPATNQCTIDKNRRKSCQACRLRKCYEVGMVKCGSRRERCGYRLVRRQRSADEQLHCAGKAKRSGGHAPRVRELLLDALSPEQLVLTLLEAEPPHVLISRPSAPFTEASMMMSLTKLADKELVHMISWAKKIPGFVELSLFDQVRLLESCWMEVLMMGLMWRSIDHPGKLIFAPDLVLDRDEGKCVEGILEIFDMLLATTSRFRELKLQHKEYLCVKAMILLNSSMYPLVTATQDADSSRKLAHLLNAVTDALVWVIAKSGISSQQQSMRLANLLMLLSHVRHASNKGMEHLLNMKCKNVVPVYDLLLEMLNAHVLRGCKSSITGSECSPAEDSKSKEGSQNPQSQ

As to `O=C(O)C/C=C/c1ccc(C(=C2C3CCCC2CCC3)c2ccc(O)cc2)cc1`, in the experiment listed under Homo sapiens, the Ratio came to 2.6. In addition, the relative binding affinity (RBA) in experiment [1] was determined as 9; in experiment [2] it was 23.1.

For `CCC(=C(c1ccc(O)cc1)c1ccc(/C=C/C(=O)O)cc1)c1ccccc1`, the outcome with MCF7 [3], in the experiment on MCF7 [8], in the experiment with MCF7 [12] and in the experiment on MCF7 [15] was inactive. The outcome (in the experiment on MCF7 [4]; in experiment [5]; in the experiment on MCF7 [6]; in the experiment with MCF7 [7]; with MCF7 [9]; in experiment [10]) was Active. For the same compound, the outcome (in [11]; with MCF7 [13]; with MCF7 [14]) was Active.

Regarding `C[C@]12CC[C@@H]3c4ccc(O)cc4C[C@@H](CCCCCCCCC[S+]([O-])CCCC(F)(F)C(F)(F)F)[C@H]3[C@@H]1CC[C@@H]2O` (stereo partly drawn), the outcome in the experiment with MCF7 [3], in the experiment with MCF7 [8], with MCF7 [12], in the experiment on MCF7 [13] and in the experiment on MCF7 [15] was Active.

Turning to `O=C(O)CCCC/C=C/c1ccc(C(=C2C3CCCC2CCC3)c2ccc(O)cc2)cc1`, the Ratio in the experiment filed under Homo sapiens was found to be 0.93. Besides, the outcome in the experiment with MCF7 [3], in the experiment on MCF7 [8], with MCF7 [12], in the experiment on MCF7 [13] and in the experiment on MCF7 [15] was inactive. Also, the relative binding affinity (RBA) is 87.4 in [1] and 81.1 in [2].

Consider `O=C(O)CC/C=C/c1ccc(C(=C2C3CCCC2CCC3)c2ccc(O)cc2)cc1`, for which, in the experiment filed under Homo sapiens, the Ratio came out at 1.9. The results for the relative binding affinity (RBA) in experiment [1] and in experiment [2] were 13.1 and 24.6, respectively.

As to `O=C(O)CCC/C=C/c1ccc(C(=C2C3CCCC2CCC3)c2ccc(O)cc2)cc1`, the Ratio in the experiment filed under Homo sapiens was 1.6. Further, the relative binding affinity (RBA) in experiment [1] came out at 38.5; in experiment [2], 62.8.

Regarding `Oc1ccc(C(=C2CCCCC2)c2ccc(O)cc2)cc1`, the relative binding affinity (RBA) in [1] was determined as 68; in [2] it was 334.

Turning to `O=C(O)/C=C/c1ccc(C(=C2CCCCC2)c2ccc(O)cc2)cc1`, the outcome with MCF7 [3], in the experiment on MCF7 [8], in the experiment on MCF7 [12], in the experiment with MCF7 [13] and in the experiment with MCF7 [15] was inactive. Further, the result with MCF7 [4], with MCF7 [6], in the experiment with MCF7 [7], in the experiment on MCF7 [9] and in the experiment on MCF7 [14] was Active.

Consider `COP(=O)(O)/C=C/c1ccc(C(=C2C3CCCC2CCC3)c2ccc(O)cc2)cc1`, for which, in the experiment listed under Homo sapiens, the Ratio was 1. In addition, the results for the relative binding affinity (RBA) in experiment [1] and in experiment [2] were 7.5 and 7.7, respectively.

Regarding `O=C(O)CCCCCCCCCCOc1ccc(C(=C2C3CCCC2CCC3)c2ccc(O)cc2)cc1`, the outcome in the experiment on MCF7 [3], in the experiment on MCF7 [8], in the experiment on MCF7 [12], in the experiment on MCF7 [13] and in the experiment on MCF7 [15] was inactive.

For the compound `O=C(O)/C=C/c1ccc(C(=C2C3CCCC2CCC3)c2ccc(O)cc2)cc1`, the outcome with MCF7 [3], in the experiment on MCF7 [8], with MCF7 [12] and in the experiment on MCF7 [15] was inactive. The outcome (with MCF7 [4]; in experiment [5]; in the experiment with MCF7 [6]; in the experiment with MCF7 [7]; in the experiment with MCF7 [9]; in experiment [10]) was Active. For the same compound, the result (in experiment [11]; in the experiment with MCF7 [13]; in the experiment with MCF7 [14]) was Active.
